This is one part of a sample in which hits are shown more often than they occur.
Lung fibro prol: blocks proliferation of human lung fibroblasts; LL 47 human lung fibroblast viability, ATP luminescence; stronger effect = lower value; viability, % at 10 µM; 85,000 compounds, 1.1% hits; AID 719;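 active = viability at or below 50% in the single dose screen; inactive = viability above 50%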;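 also: compound exposure lasted 72 h before the ATP readout; 100% = median luminescence of untreated cell-only wells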
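Material: human lung fibroblast line LL 47, low passage; Evaluation: viability percentage against median untreated-cell control; Buffer or medium: 15% FBS in IMEM; Incubation: 72 h compound exposure at 37 °C after overnight plating; Dosing: 0.1% DMSO in all compound wells; Measured by: CellTiter-Glo luminescence.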
HUVEC inhibit: human endothelial cell proliferation inhibition; HUVEC proliferation, CellTiter-Glo luminescence, 72 h; stronger effect = lower value; viability, % at 10 µM (by protocol); 86,000 compounds, 1.1% hits; AID 648;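 active = viability at or below 30%; inactive = viability above 30%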;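 also: 100% = median luminescence of DMSO-only cell control wells on each plate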
PTEN del growth: growth suppressors of cells with PTEN tumor suppressor deletion | HCT116 PTEN-null viability, CellTiter-Glo, 60 h; stronger effect = lower value | 140,000 compounds, 1.2% hits | viability, % at 10 µM;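 active = viability at or below a set limit, 4 SD under the median of all tested compounds, cut at about 3.7% in these data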;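 also: PTEN knockout HCT116 line with beta catenin targeted HCT116 as companion control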
bCat KO growth: beta-catenin-lacking colon tumor cell growth suppression | HCT116 beta-catenin knockout viability, CellTiter-Glo, 60 h; stronger effect = lower value | viability, % at 10 µM | 140,000 compounds, 1.5% hits | AID 818;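 active = viability at or under a set limit, the compound median less 4 SD, cut at about 6% in these data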;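 also: 0% = Hyamine 1622 control at 20 µM and 100% = untreated cell control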
H69AR growth 86K: growth inhibitors of human H69AR lung tumor cells. H69AR lung tumor viability, ATP luminescence, 72 h; stronger effect = lower value. viability, % at 10 µM. 85,000 compounds, 6% hits;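 active = viability at or below 40%; inactive = viability above 40%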;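 also: multidrug resistant small cell line overexpressing MRP-1 efflux transporter; 100% = mean luminescence of untreated control wells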
Active calls of the source: *; · = not tested or not shown.

SMILES	Lung fibro prol	HUVEC inhibit	PTEN del growth	bCat KO growth	H69AR growth 86K
Cc1nn(Cc2c(Cl)cccc2Cl)c(C)c1NC(=O)c1cn(-c2ccccc2)nc1-c1ccccc1	·	·	0.5*	0.6*	·
COc1ccc(-n2c(C)cc(-c3csc(N)n3)c2C)cc1	·	·	46.0	70.3	·
CCOc1ccc2[nH]c(=O)c(CN(Cc3ccco3)C(CC)c3nnnn3Cc3ccccc3)cc2c1 (stereo not drawn)	88.0	74.1	33.0	39.2	2.4*
CC(C)Oc1ccc(C(=O)Nc2ccc(Cl)c(S(=O)(=O)Nc3ccc(Cl)cc3)c2)cc1	·	·	3.1*	3.1*	·
Cc1noc(/C=C/c2ccco2)c1S(=O)(=O)N1CCC(C(=O)N2c3ccccc3CC2C)CC1 (stereo not drawn)	102.3	98.7	75.2	76.9	92.0
CCCSc1nc(N)nc(-c2cccs2)c1C#N	·	·	99.8	101.6	·
c1ccc(CCNc2ncnc3c2cnn3-c2ccccc2)cc1	110.7	95.7	86.1	80.8	74.4
Cc1c(C(=O)NN)nc2ccccn12	·	·	88.6	92.2	·
COc1ccc(C(CCNCc2ccccc2)c2ccc(F)cc2)cc1 (stereo not drawn)	·	·	2.4*	2.0*	·
COC(=O)[C@@H]1C(c2c(OC)cc(OC)cc2OC)=NO[C@H]1C(=O)OC	·	·	99.5	86.7	·
CCOC(=O)c1c(C)[nH]c(C(=O)OC/C(O)=C(\C#N)c2nc3ccccc3[nH]2)c1C	112.2	9.2*	79.1	86.8	57.4
COc1ccc2[nH]c(C)c(C(=O)CN3CCN(C(=O)c4ccco4)CC3)c2c1	·	·	105.7	93.8	·
CC(C)(C)OC(=O)COc1cc(OCC(=O)OC(C)(C)C)c2c(=O)cc(-c3ccccc3)oc2c1	·	·	1.7*	1.5*	·
Cc1ccc(/C=c2\s/c(=C(/C#N)C(=O)N3CCCC3)n(Cc3ccco3)c2=O)s1	96.8	58.5	48.1	53.6	36.7*
Cc1c(NC(=O)C2CCCNC2=O)c(=O)n(-c2ccccc2)n1C (stereo not drawn)	·	93.5	38.5	36.9	38.5*
CCOC(=O)CSc1ccc(-c2nc3cc(C)c(C)cc3[nH]2)cn1	77.1	116.6	90.7	99.3	83.9
COc1ccc(CC(=O)Nc2nc3ccccc3s2)cc1S(=O)(=O)N1CCOCC1	92.8	107.6	34.6	41.5	77.9
COc1ccc(OC)c(NC(=O)NC2(C(F)(F)F)Oc3ccccc3O2)c1	94.9	68.6	46.9	58.6	13.0*
CC(C)(C)C1CCc2c(sc(NC(=O)c3ccco3)c2C(N)=O)C1 (stereo not drawn)	59.3	75.5	50.6	41.5	38.7*
N/C(=N\S(=O)(=O)c1cccs1)c1ccccc1	94.1	87.7	101.2	90.8	95.6
CN(C)c1cccc(C(=O)Nc2cccc(F)c2)c1	100.0	84.8	72.6	72.0	83.2
COc1ccc(-c2nnc(SCC(=O)N3CCCc4ccccc43)o2)cc1OC	98.0	84.7	80.1	87.9	36.6*
CCC(CC)C(=O)NCCCN1CCOCC1	·	·	94.1	90.8	·
O=c1c2ccccc2sn1-c1ccccc1	·	·	46.9	10.0	·
COc1cc(NC(=O)c2cccs2)c(C(=O)OCC(=O)NCc2ccccc2)cc1OC	87.9	18.9*	107.0	103.7	6.7*
SMILES	Lung fibro prol	HUVEC inhibit	PTEN del growth	bCat KO growth	H69AR growth 86K
Nc1nc(-c2ccccc2)cc(N2CCCCC2)n1	55.5	56.5	13.3	12.1	23.3*
COc1ccc([N+](=O)[O-])cc1NC(=O)C1CCCO1 (stereo not drawn)	·	·	109.1	94.4	·
COc1ccc(C(C)(C)C)cc1NC(=O)Nc1ccc2c(c1)OCO2	97.8	59.6	45.4	46.7	21.8*
O=C(c1ccco1)N1CCN(c2ncnc3scc(-c4ccc(F)cc4)c23)CC1	69.4	87.3	75.5	84.3	23.8*
COc1ccc(-c2cc(C(=O)Nc3nc4c(C)cccc4s3)c3ccccc3n2)cc1OC	·	·	62.2	72.0	·
COc1ccc(-c2nn(-c3ccccc3)cc2/C=N/NC(=O)c2ccc(Br)o2)cc1	·	·	6.1	5.0*	·
COC(=O)c1[nH]c2c(c1C)C(=O)CC(c1cc(OC)ccc1OC)C2 (stereo not drawn)	52.4	49.5	36.4	36.0	21.8*
COc1cc(C(=O)O/N=C2\C=CC(=O)C=C2C)cc(OC)c1OC	·	·	27.4	28.9	·
COc1cc(CC(=O)OCC(=O)Nc2cccc([N+](=O)[O-])c2)cc(OC)c1OC	·	·	92.5	102.6	·
Cc1c(C(=O)Nc2ccc3c(c2)OCCO3)sc2nc(-c3ccccc3)cn12	84.8	51.3	21.2	14.0	37.8*
O=C(Nc1ccc(N2CCOCC2)cc1)c1ccc2nc(-c3ccco3)c(-c3ccco3)nc2c1	82.6	51.6	82.7	98.1	29.3*
CCOC(=O)C(=NCCOC)NNc1cc(Cl)ccc1Cl	·	·	87.1	83.8	·
COc1ccc(NC(=O)/C(Cl)=C(/Cl)S(=O)Cc2ccccc2)cn1 (stereo not drawn)	1.2*	2.2*	1.5*	1.5*	1.7*
COC(=O)c1cc(=O)nc2sccn12	104.0	96.6	102.2	100.9	83.9
O=[N+]([O-])c1c(NCCCO)cc(SCc2ccco2)c2nonc12	·	·	58.3	10.0	·
O=C(CCl)Nc1cccn2ncnc12	70.6	85.0	35.9	28.6	94.2
COc1ccc(CNCCC(c2ccc(F)cc2)c2ccc(OC)cc2)cc1 (stereo not drawn)	·	·	9.3	1.9*	·
CCCNC(=O)CSc1nc(-c2cccs2)cc(C(F)(F)F)n1	96.8	100.2	75.7	89.6	88.0
COC(=O)[C@@]1(Cc2ccccc2)[C@@H]2C(=CC(=O)[C@H]2CC(=O)C(=O)N(C)C)CN1C(=O)c1ccccc1	·	·	1.7*	2.4*	·
Cc1ccc(NC2=C/C(=N\S(=O)(=O)c3cccs3)c3ccccc3C2=O)c(C)c1	2.2*	2.9*	1.3*	1.5*	2.0*
CC(=O)SC(C[N+](=O)[O-])c1cn(C(C)=O)c2ccccc12 (stereo not drawn)	2.6*	101.2	89.4	74.8	2.3*
Clc1cc(Br)ccc1OCCCNCc1ccccc1	·	·	74.2	77.5	·
CCCSc1nsc(NC(=O)C(c2ccccc2)c2ccccc2)n1	87.2	67.5	7.8	13.6	17.8*
Cc1ccc(N(CC(=O)NCCc2ccc(F)cc2)S(=O)(=O)c2ccc(Cl)c([N+](=O)[O-])c2)c(C)c1	·	·	1.4*	1.5*	·
O=C(NC1CCCCC1)N1CCC(c2nc(-c3ccc(S(=O)(=O)N4CCCC4)cc3)no2)CC1	82.8	73.1	50.3	62.4	30.1*
O=C(O)c1nn(-c2ccccc2)ccc1=O	·	·	97.8	107.6	·

Screens: PubChem BioAssay, SRMLSC
